STAT3 act-1: IL-6 driven STAT3 reporter potentiators, primary screen, U3A cells, luciferase, luminescence, MLSCN library | IL-6 STAT3-luciferase reporter; 100% = signal with IL-6 EC80 alone | activation (% of control), % at 5.6 µM | actives 0.91% (n = 190,000) | AID 871, 2007;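 active = activation above the screen-wide mean of compound activation plus 3 SD, cut at about 130% in these data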;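 note: 0% = background luminescence of wells with medium and substrate only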
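Material: STAT1-lacking human U3A cells, STAT3 luciferase reporter | Benchmarks: IL-6-only wells as 100% reference | Probe or stimulus: IL-6 (33 ng/mL) | Timing: Compound 1 h, then IL-6 6 h at 37 °C | Detection: Luminescence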
STAT1 act-1: STAT1 signaling activators, primary screen, cell-based, HTS, luciferase reporter | NIH 3T3 STAT1-luciferase reporter, IFN-gamma, luminescence; 100% = IFN-gamma alone, no compound | actives 2.6% (n = 200,000) | activation (% of control), % at 5.5 µM;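 active = activation above the screen-wide mean activation plus 3 SD, cut at about 130% in these data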;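 note: raw ratio to IFN-gamma control signal so 100% means no change and 0% no light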
APP 5'UTR act: activators of APP 5'UTR luciferase reporter, primary screen, SH-SY5Y cells | SH-SY5Y APP 5'UTR luciferase reporter, luminescence; zero percent = DMSO vehicle wells | activation, % at 2 µM | actives 1% (n = 190,000);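 active = activation above a set limit, based on mean plus 3 SD of controls, cut at about 140% in these data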
NF-kB expr up: activators of NF-kB expression in neurons, primary screen, cell-based, HTS. actives 1.6% (n = 190,000). fold change at 12.5 µM. AID 1239, 2008. human neuronal cells, NF-kB reporter expression; stronger effect = higher value; in the data active = fold change above about 3.3
STAT1 inh: STAT1 signaling inhibitors, primary screen, cell-based, HTS, luciferase reporter; NIH 3T3 STAT1-luciferase reporter, IFN-gamma, luminescence; AID 920, 2007; actives 0.35% (n = 200,000); inhibition, % at 5.5 µM;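 active = inhibition above a set limit, the mean inhibition across all tested compounds plus 3 SD, cut at about 34% in these data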;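 note: 0% = IFN-gamma with DMSO and 100% = IFN-gamma with 300 µM nifuroxazide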
STAT3 inh: IL-6 driven STAT3 reporter inhibitors, primary screen, U3A cells, luciferase, luminescence, MLSCN library; IL-6 STAT3-luciferase reporter; host cell line lacks STAT1; inhibition, % at 5.5 µM; actives 0.89% (n = 190,000); AID 862, 2007;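 active = inhibition above the mean inhibition across all screened compounds plus 3 SD, cut at about 44% in these data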;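 note: 0% = DMSO only wells and 100% = 100 µM nifuroxazide control wells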
STAT3 act-2: STAT3 reporter potentiators, retest of hits, confirmation, U3A cells, luciferase, luminescence; IL-6 potentiation; U3A cells lack STAT1; 100 means same as IL-6 alone; actives 64% (n = 1,200); potentiation (% of control), % at 5.7 µM; shares compounds with STAT3 act-1;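 active = percent activation of the STAT3 luciferase reporter above a set limit taken from the earlier primary screen, cut at about 130% in these data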;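 note: 0% = background signal of medium plus substrate and 100% = median of IL-6 with DMSO wells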
NFkB act STAT3ct: NF-kB reporter activators in human cells, counter-screen for STAT3 activator project. NF-kappaB reporter activation. shares compounds with STAT3 act-1. activation (% of control), % at 5.7 µM. actives 11% (n = 1,200); in the data active = activation above about 120%;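 note: reporter induced by TNF-alpha stimulation; 100% = median of stimulated DMSO wells and 0% = no signal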
STAT1 act-2: STAT1 reporter activators, IFN-gamma induced, counter-screen for STAT3 activator project, cell-based, NIH 3T3, luciferase luminescence; shares compounds with STAT3 act-1; NIH 3T3 STAT1-luciferase reporter; activation (% of control), % at 5.7 µM; actives 13% (n = 1,200); AID 1318, 2008;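 active = activation above the solvent-only control well mean plus 3 SD, set per screening run, cut at about 120% in these data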;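 note: 100% = IFN-gamma with DMSO median signal so 100% means no change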
Starred values were filed as active, the others as inactive; i = inactive; . = no result shown. In the library only some 5.1% were active in any assay of this set; here they are far more common.

SMILES	STAT3 act-1	STAT1 act-1	APP 5'UTR act	NF-kB expr up	STAT1 inh	STAT3 inh	STAT3 act-2	NFkB act STAT3ct	STAT1 act-2
COc1cccc(CN2CCC(C(=O)N3CCC(C)CC3)CC2)c1	105.9	105.8	14.6	1.07	-7.4	0.8	.	.	.
CCCNC(=O)/C=C/C(=O)O	87.5	104.1	10.4	1.4	-6.6	21.6	.	.	.
COc1cc2c(cc1NC(=O)C(C)OC(=O)C1CC(=O)N(Cc3ccco3)C1)oc1ccccc12 (centres undefined)	154.4*	123.6	51.2	1.82	-25.6	-65.1	146.6*	117.9	122.3*
CC(=O)c1cc(C(=O)N2CCc3c([nH]c4ccccc34)C2CC(C)C)[nH]n1 (centres undefined)	145.1*	97.1	12.9	0.98	1.4	-45.5	142.6*	94.1	93.5
Cc1c(NC(=O)COC(=O)c2cc3c4ccccc4n(C)c3s2)c(=O)n(-c2ccccc2)n1C	157.8*	96.8	16.4	0.77	3.5	-68.3	135.9*	101.6	95.6
N#CC1=C2N=C(N)c3ccccc3N2C2=C(C(=O)CCC2)C1c1ccc(Cl)cc1 (centres undefined)	182.9*	92.5	-7.9	0.45	8.2	-96.5	148.8*	96.9	97.0
CSc1nc(N)nc(SC2C=CCCC2)c1C#N (centres undefined)	98.1	117.3	2.0	1.84	-23.0	3.7	.	.	.
COc1ccc(/C=C/C(=O)c2cc(F)ccc2OC(=O)c2ccccc2C)cc1OC	143.5*	99.5	-96.7	2.57	0.5	-48.4	102.5	155.7*	102.2
c1ccc2c(c1)ncc1cccn12	143.3*	102.3	10.3	0.96	-2.6	-46.1	138.1*	98.4	89.7
O=C(CC(Nc1cccc(Cl)c1Cl)C(=O)O)c1ccccc1 (centres undefined)	140.1*	103.3	-14.3	0.97	-5.1	-46.6	148.6*	106.6	115.2
COc1cccc(-n2c(SCC(=O)Nc3cc(C)on3)nc3c([nH]c4ccccc43)c2=O)c1	144.4*	81.1	-13.2	2.11	21.1	-47.7	135.3*	99.6	90.2
O=c1[nH]c2cc3ccccc3cc2nc1C(F)(F)F	82.7	109.0	12.8	1.24	-10.3	22.9	.	.	.
COc1ccc(C2CC3(CC(C)(C)NC(SC)=N3)Oc3cc(O)cc(C)c32)cc1 (centres undefined)	536.9*	121.5	1.2	1.14	-24.6	i	381.9*	114.2	127.4*
COc1ccc(/C(O)=C2/C(=O)C(=O)N(c3ncccn3)C2c2ccc(C(C)(C)C)cc2)cc1 (centres undefined)	99.2	106.9	9.1	1.31	-8.0	3.2	.	.	.
c1ccc(C2=Nc3ccccc3SC2c2nc3ccccc3[nH]2)cc1 (centres undefined)	158.0*	128.4	110.2	6.69*	-30.9	-59.5	146.6*	130.3*	152.3*
CCOC(=O)NC(C)N1C(=O)C2C3C=CC(C3)C2C1=O (centres undefined)	94.2	96.1	21.1	1.29	3.7	9.2	.	.	.
COc1ccc(S(=O)(=O)N2CCN(Cc3ccccc3)CC2)cc1	137.7*	104.4	-8.0	1.25	-4.8	-39.5	104.8	103.5	100.5
Cc1ccc(C2=Nc3ccccc3NC(C)(c3ccc(C)o3)C2)o1 (centres undefined)	138.0*	120.3	72.7	2.21	-22.0	-38.3	126.1	110.3	106.7
Cc1cc(C)c(S(=O)(=O)NCC2CCC(C(=O)NCc3ccccn3)CC2)c(C)c1 (centres undefined)	96.2	103.3	-8.5	1.15	-4.6	15.2	.	.	.
COc1ccc(C(=O)NCc2cccnc2)cc1S(=O)(=O)N1CCCc2ccccc21	103.3	96.4	9.6	0.91	4.5	-3.5	.	.	.
[2H]c1c([2H])c([2H])c(-c2nc(N3CCCCCC3)sc2C(=O)c2ccccc2)c([2H])c1[2H]	106.0	103.3	3.5	1.09	-3.6	-0.7	.	.	.
Cc1nn(-c2ccc(Cl)c(Cl)c2)c(=O)c2ccccc12	145.6*	102.6	-15.2	1.61	-2.9	-42.0	138.0*	123.1*	134.2*
Fc1ccccc1C1c2[nH]c3ccccc3c2CCN1Cc1cccn1-c1ncccn1 (centres undefined)	132.8	107.8	11.2	1.23	-10.6	-31.7	.	.	.
CCCN(C(=O)CCl)C1=CCCCC1	98.2	81.8	14.6	.	18.6	7.1	.	.	.
COC(=O)CSc1nc(C)c2c(n1)CCCC2	91.5	99.2	-3.0	1.47	-1.0	12.3	.	.	.
SMILES	STAT3 act-1	STAT1 act-1	APP 5'UTR act	NF-kB expr up	STAT1 inh	STAT3 inh	STAT3 act-2	NFkB act STAT3ct	STAT1 act-2
COc1cc(NS(=O)(=O)c2ccc(N/C=C(\C=O)c3nc4ccccc4o3)cc2)nc(OC)n1	147.2*	93.4	4.0	1.01	7.3	-53.9	135.5*	103.6	95.2
Nn1c(SCC(=O)Nc2cccc(S(N)(=O)=O)c2)nnc1C1CC1	105.2	123.5	-6.2	1.11	-24.4	-5.8	.	.	.
N#C/C(=C/c1ccc(-c2cc(C(=O)O)cc(C(=O)O)c2)o1)c1nc2ccccc2s1	92.2	96.7	-2.8	1.06	2.4	12.8	.	.	.
CC(=O)Nc1ccc(NC(=O)COC(=O)c2cnccn2)cc1	95.8	99.4	-13.8	1.3	0.2	9.0	.	.	.
Cc1cc(NC(=O)CSc2nc3c([nH]c4ccccc43)c(=O)n2-c2cccc(C(F)(F)F)c2)no1	147.8*	90.9	19.3	1.03	9.8	-49.2	138.1*	105.0	84.7
Cc1cc(C(=O)CN2C(=O)C(=O)N(CC(C)C)C2=O)c(C)n1-c1ccccc1F	100.2	99.7	9.3	1.06	0.2	1.8	.	.	.
CN=c1scc(-c2c[nH]c3ccccc23)n1C	138.3*	91.9	-5.3	1.03	8.3	-35.1	137.0*	104.4	99.2
Cc1nc2nc(-c3ccccc3)nn2c(C)c1Cl	178.7*	114.0	-14.5	.	-15.2	-92.4	168.9*	125.9*	137.7*
Cc1ccc(-n2nc(C)c3c2OC(N)=C(C#N)C3c2cccs2)cc1 (centres undefined)	142.5*	90.1	2.5	0.88	11.2	-42.1	156.9*	109.6	94.1
CCOC(=O)c1ccc(S(=O)(=O)NNC(=O)COc2ccc(C)cc2)cc1	98.8	101.9	-0.4	1.19	-2.2	4.1	.	.	.
COc1ccc(C(=O)NCc2ccc(-c3nc4ccccc4s3)cc2)cc1	92.8	125.3	29.8	1.59	-28.4	13.7	.	.	.

High-throughput results deposited in PubChem by several laboratories.
